In ChEMBL document CHEMBL5649170, “Sustained microglial depletion with CSF1R inhibitor impairs parenchymal plaque development in an Alzheimer's disease model” (Nat Commun, 2019):
Calls of active or inactive are those of the source. The rule behind the calls is not given here.

What was measured:
Mus musculus [1] = test: Antialzheimer activity in 5XFAD mouse assessed as reduction in plaque pathology in […] cortex at 600 ppm administered as rodent chow starting from 1.5 months and measured after 5 months by immunolabeling based confocal microscopic analysis; format: functional, organism-based; conditions: route po, time 3.5 months
In short: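 5xFAD mice received 600 ppm PLX3397 in AIN-76A chow from 1.5 to 5 months of age. Brain sections were stained with Thio-S for dense-core plaques and immunolabeled for IBA1, then examined by confocal microscopy.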

[2] = target: Dual specificity tyrosine-phosphorylation-regulated kinase 1A (Homo sapiens, UniProt Q13627); test: Inhibition of DYRK1A (unknown origin)
Ephrin type-B receptor 1 = Ephrin type-B receptor 1 (Homo sapiens, UniProt P54762); test: Inhibition of EPHB1 (unknown origin)
Ephrin type-B receptor 1, sequence (P54762 whole entry): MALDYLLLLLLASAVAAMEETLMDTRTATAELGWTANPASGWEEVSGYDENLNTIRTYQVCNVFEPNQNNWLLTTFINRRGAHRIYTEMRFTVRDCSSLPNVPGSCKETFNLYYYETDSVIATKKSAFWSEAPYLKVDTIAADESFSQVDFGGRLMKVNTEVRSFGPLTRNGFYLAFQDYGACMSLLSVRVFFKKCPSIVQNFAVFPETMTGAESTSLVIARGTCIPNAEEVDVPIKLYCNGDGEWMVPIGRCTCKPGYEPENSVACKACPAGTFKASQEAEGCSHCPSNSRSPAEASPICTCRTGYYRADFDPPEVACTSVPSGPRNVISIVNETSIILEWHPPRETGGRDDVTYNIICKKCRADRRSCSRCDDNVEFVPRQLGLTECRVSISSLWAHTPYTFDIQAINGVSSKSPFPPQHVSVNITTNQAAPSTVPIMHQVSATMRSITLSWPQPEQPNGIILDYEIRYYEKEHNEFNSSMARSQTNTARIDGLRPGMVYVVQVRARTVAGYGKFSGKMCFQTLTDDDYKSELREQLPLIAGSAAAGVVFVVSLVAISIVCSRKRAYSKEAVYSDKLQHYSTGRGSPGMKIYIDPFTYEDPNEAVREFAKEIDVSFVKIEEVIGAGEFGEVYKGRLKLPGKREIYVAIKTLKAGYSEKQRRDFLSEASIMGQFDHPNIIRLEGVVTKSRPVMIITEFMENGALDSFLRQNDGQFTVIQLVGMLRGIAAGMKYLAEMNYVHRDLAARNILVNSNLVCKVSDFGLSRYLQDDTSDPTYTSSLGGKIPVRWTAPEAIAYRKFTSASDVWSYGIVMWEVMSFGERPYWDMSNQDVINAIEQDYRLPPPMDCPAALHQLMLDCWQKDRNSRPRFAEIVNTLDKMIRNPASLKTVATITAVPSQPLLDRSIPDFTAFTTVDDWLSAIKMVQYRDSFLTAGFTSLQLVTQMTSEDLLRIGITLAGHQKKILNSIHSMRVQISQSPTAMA

[3] = target: Receptor tyrosine-protein kinase erbB-2 (Homo sapiens, UniProt P04626); test: Inhibition of ERBB2 (unknown origin)
Receptor tyrosine-protein kinase erbB-2, sequence (P04626 whole entry): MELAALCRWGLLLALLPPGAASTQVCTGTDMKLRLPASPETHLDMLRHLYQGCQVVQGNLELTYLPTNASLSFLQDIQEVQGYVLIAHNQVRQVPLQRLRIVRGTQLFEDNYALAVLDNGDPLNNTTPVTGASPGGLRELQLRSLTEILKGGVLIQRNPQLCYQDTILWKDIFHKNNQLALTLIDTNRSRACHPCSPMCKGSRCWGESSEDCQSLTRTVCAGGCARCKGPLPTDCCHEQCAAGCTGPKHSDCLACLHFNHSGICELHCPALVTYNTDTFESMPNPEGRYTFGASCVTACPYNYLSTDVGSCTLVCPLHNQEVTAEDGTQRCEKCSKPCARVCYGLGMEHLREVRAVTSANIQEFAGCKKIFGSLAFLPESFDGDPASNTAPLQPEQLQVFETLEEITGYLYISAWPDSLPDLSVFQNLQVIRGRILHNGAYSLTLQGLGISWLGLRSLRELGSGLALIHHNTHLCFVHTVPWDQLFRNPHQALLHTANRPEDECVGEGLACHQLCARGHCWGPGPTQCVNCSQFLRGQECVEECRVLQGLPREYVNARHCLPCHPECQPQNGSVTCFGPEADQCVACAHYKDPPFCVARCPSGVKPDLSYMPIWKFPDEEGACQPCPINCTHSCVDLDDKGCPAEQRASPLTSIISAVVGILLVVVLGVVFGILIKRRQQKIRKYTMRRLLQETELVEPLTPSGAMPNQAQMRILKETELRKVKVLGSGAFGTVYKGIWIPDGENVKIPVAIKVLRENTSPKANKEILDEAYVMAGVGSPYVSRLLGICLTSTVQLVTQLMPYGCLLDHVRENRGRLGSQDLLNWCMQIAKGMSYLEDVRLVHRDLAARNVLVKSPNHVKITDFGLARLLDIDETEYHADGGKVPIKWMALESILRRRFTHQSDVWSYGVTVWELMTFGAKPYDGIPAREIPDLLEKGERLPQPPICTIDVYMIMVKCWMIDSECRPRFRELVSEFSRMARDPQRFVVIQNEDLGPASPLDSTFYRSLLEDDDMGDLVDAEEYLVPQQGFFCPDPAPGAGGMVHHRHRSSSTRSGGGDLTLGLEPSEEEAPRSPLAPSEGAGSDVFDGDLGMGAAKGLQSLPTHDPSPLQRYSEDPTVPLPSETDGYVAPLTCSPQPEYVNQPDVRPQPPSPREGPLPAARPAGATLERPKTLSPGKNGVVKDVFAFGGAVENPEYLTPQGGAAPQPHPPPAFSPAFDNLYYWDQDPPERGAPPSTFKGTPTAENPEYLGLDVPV

[4] = target: Phosphatidylinositol 3-kinase catalytic subunit type 3 (Homo sapiens, UniProt Q8NEB9); test: Inhibition of PIK3C3 (unknown origin)
Phosphatidylinositol 3-kinase catalytic subunit type 3, sequence (Q8NEB9 whole entry): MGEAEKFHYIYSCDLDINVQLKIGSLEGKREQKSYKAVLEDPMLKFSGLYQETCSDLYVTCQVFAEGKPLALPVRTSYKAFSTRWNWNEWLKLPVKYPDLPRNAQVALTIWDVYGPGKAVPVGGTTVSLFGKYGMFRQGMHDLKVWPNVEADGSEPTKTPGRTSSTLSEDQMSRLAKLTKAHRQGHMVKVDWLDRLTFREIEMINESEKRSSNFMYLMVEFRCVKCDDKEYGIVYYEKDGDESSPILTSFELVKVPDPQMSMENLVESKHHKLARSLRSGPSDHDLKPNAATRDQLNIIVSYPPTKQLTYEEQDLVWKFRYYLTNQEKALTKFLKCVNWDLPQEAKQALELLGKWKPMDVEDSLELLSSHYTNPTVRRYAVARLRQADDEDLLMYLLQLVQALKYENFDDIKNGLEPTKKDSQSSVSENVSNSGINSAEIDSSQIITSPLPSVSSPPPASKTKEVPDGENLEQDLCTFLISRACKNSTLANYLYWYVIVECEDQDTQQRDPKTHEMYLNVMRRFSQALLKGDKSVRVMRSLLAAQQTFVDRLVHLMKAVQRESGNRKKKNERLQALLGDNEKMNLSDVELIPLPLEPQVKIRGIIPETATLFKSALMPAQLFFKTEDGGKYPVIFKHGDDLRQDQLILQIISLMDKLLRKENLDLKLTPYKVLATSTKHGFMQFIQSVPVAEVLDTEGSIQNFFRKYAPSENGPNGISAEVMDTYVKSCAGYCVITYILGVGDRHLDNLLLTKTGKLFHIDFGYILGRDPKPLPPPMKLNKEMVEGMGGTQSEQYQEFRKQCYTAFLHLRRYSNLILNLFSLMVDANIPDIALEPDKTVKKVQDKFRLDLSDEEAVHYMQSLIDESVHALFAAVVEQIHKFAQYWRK

[5] = target: Protein kinase C delta type (Homo sapiens, UniProt Q05655); test: Inhibition of PRKCD (unknown origin)
Protein kinase C delta type, sequence (Q05655 whole entry): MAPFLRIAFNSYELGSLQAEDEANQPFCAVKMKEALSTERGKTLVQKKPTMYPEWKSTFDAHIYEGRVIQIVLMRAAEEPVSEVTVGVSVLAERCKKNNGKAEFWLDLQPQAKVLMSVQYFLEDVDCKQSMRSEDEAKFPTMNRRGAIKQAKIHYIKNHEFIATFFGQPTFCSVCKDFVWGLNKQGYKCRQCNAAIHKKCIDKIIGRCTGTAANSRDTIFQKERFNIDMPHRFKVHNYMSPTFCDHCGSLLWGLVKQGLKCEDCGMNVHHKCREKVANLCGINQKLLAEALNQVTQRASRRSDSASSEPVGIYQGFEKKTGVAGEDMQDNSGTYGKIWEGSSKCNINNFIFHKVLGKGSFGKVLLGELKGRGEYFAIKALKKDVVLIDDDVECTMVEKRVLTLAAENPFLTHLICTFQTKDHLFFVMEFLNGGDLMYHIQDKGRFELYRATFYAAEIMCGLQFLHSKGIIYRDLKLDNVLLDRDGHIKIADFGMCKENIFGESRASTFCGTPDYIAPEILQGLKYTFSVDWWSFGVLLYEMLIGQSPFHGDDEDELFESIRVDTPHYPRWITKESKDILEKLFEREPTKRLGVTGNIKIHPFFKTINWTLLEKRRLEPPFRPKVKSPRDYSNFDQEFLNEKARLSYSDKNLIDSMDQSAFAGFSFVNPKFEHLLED

[6] = target: cGMP-dependent protein kinase 2 (Homo sapiens, UniProt Q13237); test: Inhibition of PRKG2 (unknown origin)
cGMP-dependent protein kinase 2, sequence (Q13237 whole entry): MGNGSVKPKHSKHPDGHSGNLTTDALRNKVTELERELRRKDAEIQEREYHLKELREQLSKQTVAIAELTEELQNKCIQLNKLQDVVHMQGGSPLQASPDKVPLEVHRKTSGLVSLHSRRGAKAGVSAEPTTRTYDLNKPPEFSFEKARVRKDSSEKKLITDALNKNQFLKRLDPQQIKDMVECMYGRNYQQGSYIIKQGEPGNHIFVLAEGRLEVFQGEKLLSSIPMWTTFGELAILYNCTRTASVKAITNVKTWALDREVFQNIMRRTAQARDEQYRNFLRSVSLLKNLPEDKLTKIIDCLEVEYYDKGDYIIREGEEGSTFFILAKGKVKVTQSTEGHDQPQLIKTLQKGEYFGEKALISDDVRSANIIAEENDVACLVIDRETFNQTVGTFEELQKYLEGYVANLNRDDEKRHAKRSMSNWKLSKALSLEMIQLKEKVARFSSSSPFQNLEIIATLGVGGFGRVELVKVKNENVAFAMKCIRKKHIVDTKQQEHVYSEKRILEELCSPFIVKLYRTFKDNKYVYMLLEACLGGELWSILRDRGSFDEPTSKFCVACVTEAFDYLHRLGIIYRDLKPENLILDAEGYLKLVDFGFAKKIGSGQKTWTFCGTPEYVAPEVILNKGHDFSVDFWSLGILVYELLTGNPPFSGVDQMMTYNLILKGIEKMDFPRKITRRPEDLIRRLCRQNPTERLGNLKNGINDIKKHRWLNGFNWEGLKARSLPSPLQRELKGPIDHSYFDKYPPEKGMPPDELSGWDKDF

[7] = AUC (0 to infinity) in female rat at 1.13 mg/kg, iv administered as single dose; format: ADME, organism-based; conditions: in vivo
Mus musculus [8] = test: Antialzheimer activity in 5XFAD mouse assessed as time in platform zone at 1200 ppm administered as rodent chow for 10 to 24 weeks by Morris water maze test (reference value: 0 to 27 sec); format: functional; conditions: route po, time 10-24 weeks
In short: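 Morris water maze: a circular pool was filled with opaque water (white paint added), and mice were given four trials per acquisition day. Twenty-four hours after the last acquisition day, the platform was removed for a 60 s probe trial. Mice had been on 1200 ppm PLX5622 or control chow for 10 or 24 weeks from 1.5 months of age.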

Mus musculus [9] = test: Antialzheimer activity in 5XFAD mouse assessed as number of triads at 1200 ppm administered as rodent chow for 10 to 24 weeks by Y-maze test (reference value: 3 to 9); format: functional; conditions: route po, time 10-24 weeks
In short: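 Y-maze: the sequence of arm entries was scored live and video-recorded. Triads were counted as sequential entries into three different arms. Mice had received 1200 ppm PLX5622 or control chow from 1.5 months of age.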

Mus musculus [10] = test: Effect on APP processing pathway in wildtype mouse assessed as C83 protein signal intensity in cortex at 1200 ppm administered as rodent starting from 1.5 months and measured after 7 months (reference value: 2.769 to 56.642 %); format: functional; conditions: route po, time 5.5 months, 4015 h
[11] = Effect on Csf1r RPKM gene expression in wild type mouse hippocampus at 1200 ppm administered as rodent chow starting from 1.5 months and measured after 7 months by RNA-Seq analysis (reference value: 18.240 to 20.004 RPKM); format: functional; conditions: route po, time 5.5 months, 4015 h
[12] = Effect on Ctsd gene expression in 5XFAD mouse cortex at 1200 ppm administered as rodent chow starting from 1.5 months and measured after 7 months by RNA-Seq analysis (reference value: 202.122 to 327.906 RPKM); format: functional; conditions: route po, time 5.5 months, 4015 h
[13] = Effect on Ctsz gene expression in 5XFAD mouse hippocampus at 1200 ppm administered as rodent chow starting from 1.5 months and measured after 7 months by RNA-Seq analysis (reference value: 34.576 to 51.120 RPKM); format: functional; conditions: route po, time 5.5 months, 4015 h
[14] = Effect on Gls gene expression in wildtype mouse hippocampus assessed as percent change in Reads Per kilo base per Million mapped reads at 1200 ppm administered as rodent chow starting from 1.5 months and measured after 7 months by RNA-Seq analysis (reference value: 89.231 to 109.618 %); format: functional; conditions: route po, time 5.5 months, 4015 h
[15] = Prevention of Chrm3 gene downregulation in 5XFAD mouse hippocampus assessed as percent change in Reads Per kilo base per Million mapped reads at 1200 ppm administered as rodent chow starting from 1.5 months and measured after 7 months by RNA-Seq analysis (reference value: 46.176 to 86.158 %); format: functional; conditions: route po, time 5.5 months, 4015 h
[16] = target: T1, Macrophage colony-stimulating factor 1 receptor (Mus musculus) (UniProt P09581); test: In vivo inhibition of CSF1R in wildtype mouse assessed as number of GFAP positive cells per FOV at 1200 ppm administered as rodent chow starting from 1.5 months and measured after 4 months by immunolabeling based confocal microscopic analysis (reference value: 1 to 7); format: functional; conditions: route po, time 2.5 months
T1 sequence (whole entry): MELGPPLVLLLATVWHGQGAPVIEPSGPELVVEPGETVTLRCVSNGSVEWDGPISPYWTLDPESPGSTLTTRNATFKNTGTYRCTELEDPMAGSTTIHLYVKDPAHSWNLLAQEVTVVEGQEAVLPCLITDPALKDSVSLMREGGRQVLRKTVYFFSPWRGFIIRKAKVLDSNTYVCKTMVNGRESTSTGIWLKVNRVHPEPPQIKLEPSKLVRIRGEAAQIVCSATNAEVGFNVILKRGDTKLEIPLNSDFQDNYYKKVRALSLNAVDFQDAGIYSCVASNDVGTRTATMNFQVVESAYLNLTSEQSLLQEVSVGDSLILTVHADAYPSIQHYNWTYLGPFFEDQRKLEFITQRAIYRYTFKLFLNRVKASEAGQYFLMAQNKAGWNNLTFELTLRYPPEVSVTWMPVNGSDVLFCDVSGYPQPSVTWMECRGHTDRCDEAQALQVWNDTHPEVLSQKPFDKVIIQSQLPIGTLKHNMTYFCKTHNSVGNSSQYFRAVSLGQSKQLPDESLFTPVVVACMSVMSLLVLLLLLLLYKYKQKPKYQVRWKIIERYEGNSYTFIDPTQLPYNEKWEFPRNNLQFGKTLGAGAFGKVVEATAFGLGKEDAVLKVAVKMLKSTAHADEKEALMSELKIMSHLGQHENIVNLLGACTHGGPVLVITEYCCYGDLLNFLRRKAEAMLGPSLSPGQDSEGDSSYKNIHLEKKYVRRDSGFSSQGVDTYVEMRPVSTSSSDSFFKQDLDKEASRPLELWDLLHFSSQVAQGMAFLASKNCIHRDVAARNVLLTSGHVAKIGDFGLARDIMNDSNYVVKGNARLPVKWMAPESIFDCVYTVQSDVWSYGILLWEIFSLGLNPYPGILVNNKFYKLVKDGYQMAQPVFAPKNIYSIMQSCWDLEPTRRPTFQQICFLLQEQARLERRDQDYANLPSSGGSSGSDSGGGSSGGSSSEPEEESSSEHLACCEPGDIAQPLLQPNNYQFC

Mus musculus [17] = test: Antialzheimer activity in 5XFAD mouse assessed as number of GFAP positive cells per FOV at 1200 ppm administered as rodent chow starting from 1.5 months to 4 months followed by compound removal and measured after 1 month by immunolabeling based confocal microscopic analysis (reference value: 20 to 71); format: functional; conditions: route po, time 2.5 months, 1825 h

| Compound | Activity (Mus musculus [1]) | IC50 [2] | IC50 (Ephrin type-B receptor 1) | IC50 [3] | IC50 [4] | IC50 [5] | IC50 [6] | AUC(0-inf) [7] | Time (Mus musculus [8]) | Activity (Mus musculus [9]) | Activity (Mus musculus [10]) | Activity [11] | Activity [12] | Activity [13] | Activity [14] | Activity [15] | Activity [16] | Activity (Mus musculus [17]) |
| --- | --- | --- | --- | --- | --- | --- | --- | --- | --- | --- | --- | --- | --- | --- | --- | --- | --- | --- |
| FC(F)(F)c1ccc(CNc2ccc(Cc3c[nH]c4ncc(Cl)cc34)cn2)cn1 [PEXIDARTINIB] | Active | – | – | – | – | – | – | – | – | – | – | – | – | – | – | – | – | – |
| COc1ncc(F)cc1CNc1ccc(Cc2c[nH]c3ncc(C)cc23)c(F)n1 [PLX-5622] | – | > 1 µM | > 1 µM | > 1 µM | > 1 µM | > 1 µM | > 1 µM | 5110 ng·h/mL | 0 s | 2 | 9.38% | 0.238 RPKM | 106.638 RPKM | 16.426 RPKM | 68.459% | 85.99% | 4 | 10 |
